Experimental data of several laboratories.
Lines come from different studies, so protocols differ.

Structure (SMILES) | system | conditions | Cmax
CCc1ccc(Cc2cc([C@@H]3O[C@H](CO)[C@@H](O)[C@H](O)[C@H]3O)cc3c2CCC3)cc1 | male C57BL/6 mouse, plasma | oral, 3 mg/kg | 1830 ng/mL
CC(C)(O)c1cn(-c2ccc(-c3cccc(S(C)(=O)=O)c3)cc2)c(C(C)(C)c2ccccc2Cl)n1 | male C57BL/6 mouse, serum | oral, 10 mg/kg | 15 µM
COc1nc(-c2cc(C)c(N[C@@H](C)c3cc(F)cc(F)c3)nn2)ccc1-n1cnc(C)c1 | male CD-1 mouse, plasma | intravenous, 1 mg/kg, single dose | 699 ng/mL
C[C@H](NC(=O)C(C)(C)Oc1ccc(C(F)(F)F)cn1)[C@@H](Cc1ccc(Cl)cc1)c1cccc(C#N)c1 | mouse, plasma | oral, 6 µmol/kg, single dose | 0.7 µM
CNCCN(C)c1cc(C#N)cc(CCc2cc(C)cc(N)n2)c1 | male BALB/c mouse, plasma | oral, 10 mg/kg | 50.8 ng/mL
COc1ccc2c3c1O[C@H]1C[C@@H](OC(=O)c4ccccc4)C=C[C@@]31CCN(C)C2 | mouse, brain | intravenous, 3 mg/kg | 4810 ng/g
COc1cc2c(Nc3ccc(Cl)c(Cl)c3F)ncnc2cc1OC[C@@H]1C[C@@H]2CN(C)C[C@@H]2C1 | FVB mouse, brain | oral, 70 mg/kg, single dose | 7570 ng/g
CN1CCC[C@H](CN2c3ccccc3Sc3ccccc32)C1.Cl | mouse, plasma | intraperitoneal, 32 mg/kg, single dose | 1560 ng/mL
Nc1nc(-c2ccccc2)nc2[nH]nc(Nc3ccc(C(F)(F)F)cc3)c12 | mouse, plasma | oral, 100 mg/kg | 1250 ng/mL
NC(=O)c1cccc(-c2c[nH]c3ncnc(N4CCOCC4)c23)c1 | female C57BL/6 mouse, plasma | intraperitoneal, 10 mg/kg | 11 µM
CC(C)N1Cc2cc(C(F)(F)F)ncc2C2=CN=C(NCc3c(F)ccc4c3CCO4)N3C=NC(C1=O)C23 (stereo not drawn) | male CD-1 mouse, plasma | oral, 10 mg/kg | 5070 ng/mL
CC=Cc1ccc(O)c(OC)c1 | mouse, brain | intranasal, 100 mg/kg | 4340 ng/g
O=C(NO)c1ccc(CN(c2cnccn2)c2cnccn2)cc1 | male C57BL/6 mouse, plasma | oral, 200 mg/kg, multiple doses, once daily, tumour-bearing | 300 ng/mL
CCn1ncc2c(Nc3ccc(OC(F)(F)F)cc3)ncnc21 | male BALB/c mouse, plasma | oral, 20 mg/kg | 263 ng/mL
O=S(=O)(c1ccc(-c2ccc3nccc(Nc4ccncn4)c3c2)cc1)N1CCOCC1 | female BALB/c mouse, plasma | intraperitoneal, 10 mg/kg | 4460 ng/mL
CNC(=O)[C@H](Cc1c[nH]cn1)NC(=O)CN(CCCc1ccccc1)CC(=O)O | male C57BL/6 mouse, plasma | intraperitoneal, 30 mg/kg | 11000 ng/mL
COc1cc(OC)c2nccc(N3CCc4c(cc(Cn5ccnc5)cc4-c4cn(C)nc4C(F)(F)F)C3=O)c2c1 | male CD-1 mouse, plasma | oral, 50 mg/kg | 19700 ng/mL
Nc1ncc(-c2ccncc2)nc1Nc1ccc2[nH]ccc2c1 | male C57BL/6 mouse, plasma | oral, 30 mg/kg | 7 µM
Cn1cnc2c(F)c(Nc3ccc(Br)cc3Cl)c(C(=O)NOCCO)cc21 | nude mouse, liver | oral, 5 mg/kg, single dose, tumour-bearing | 1340 ng/g
CS(=O)(=O)CCNCc1ccc(-c2ccc3ncnc(Nc4ccc(OCc5cccc(F)c5)c(Cl)c4)c3c2)o1 | nude mouse, plasma | oral, 100 mg/kg, single dose | 15200 ng/mL
NC1(C(=O)N[C@@H](CCO)c2ccc(Cl)cc2)CCN(c2ncnc3[nH]ccc23)CC1 | male Swiss mouse, plasma | intraperitoneal, 25 mg/kg, single dose | ~8 µM
Cc1cc(Nc2ccc(S(F)(F)(F)(F)F)cc2)n2ccnc2n1 | male Swiss mouse, plasma | oral, 100 mg/kg, single dose | 29 µM
OC[C@H]1O[C@@H](c2ccc(Cl)c(Cc3ccc(O[C@H]4CCOC4)cc3)c2)[C@H](O)[C@@H](O)[C@@H]1O | CD-1 mouse, plasma | oral, 10 mg/kg | 2460 ng/mL
CC[C@H](C)[C@@H]1NC(=O)[C@@](C)(NC(=O)[C@H](CCCNC(=N)N)NC(=O)[C@H](CC(C)C)NC(=O)[C@@H](NC(=O)[C@H](CCC(N)=O)NC(=O)[C@H](CC(C)C)NC(C)=O)[C@@H](C)O)CCCC=CCCC[C@@](C)(C(=O)N[C@@H](CC(C)C)C(=O)N[C@@H](Cc2ccc3ccccc3c2)C(N)=O)NC(=O)[C@H](CCCNC(=N)N)NC(=O)[C@H](CCC(N)=O)NC1=O | male BALB/c mouse, plasma | intravenous, 5 mg/kg | 41 µM

Structure (SMILES) | system | conditions | Cmax
C=CC(=O)N1CC2CC(n3nc(-c4ccc(C(=O)Nc5ccccn5)cc4)c4c(N)ncnc43)CC2C1 (stereo not drawn) | SCID mouse, plasma | oral, 5 mg/kg | 429 ng/mL
Cc1ccc2cncc(N3CCc4c(cc(Cn5ccnc5)cc4-c4cn(C)nc4C(F)(F)F)C3=O)c2c1 | male CD-1 mouse, plasma | oral, 10 mg/kg | 2680 ng/mL
CN1CCN(C(=O)c2cc3c(Nc4ccc(OC(F)(F)F)cc4)ncnc3s2)CC1 | male BALB/c mouse, plasma | oral, 20 mg/kg | 1090 ng/mL
Cc1c2c(n(-c3ccc(F)cc3Cl)c1-c1ccc(OS(=O)(=O)CCC(F)(F)F)cc1)CCN(N1CCCCC1)C2=O | mouse, plasma | oral, 6 µmol/kg, single dose | 0.04 µM
CNC(=O)[C@H](Cc1c[nH]cn1)NC(=O)CN(CCCc1ccccc1)CC(=O)OC | male C57BL/6 mouse, plasma | intraperitoneal, 30 mg/kg | 3800 ng/mL
CCOc1ccc(Cc2cc([C@@H]3O[C@H](CO)[C@@H](O)[C@H](O)[C@H]3O)ccc2Cl)cc1 | male C57BL/6 mouse, plasma | oral, 1 mg/kg | 207 ng/mL
COc1ccc(C(O)COc2ccc(-c3csc(-c4ccc(OCC(O)c5ccc(OC)c(OC)c5)cc4)n3)cc2)cc1OC (stereo not drawn) | C57BL/6 mouse, plasma | oral, 75 mg/kg | 7680 ng/mL
CCc1cc(OC)c2nccc(N3CCc4c(cc(Cn5ccnc5)cc4-c4cn(C)nc4C(F)(F)F)C3=O)c2c1 | male CD-1 mouse, plasma | oral, 150 mg/kg | 35200 ng/mL
COc1nc(-c2cc(C)c(N[C@@H](C)c3ccc(F)cc3)nn2)ccc1-n1cnc(C)c1 | male CD-1 mouse, plasma | intravenous, 1 mg/kg, single dose | 768 ng/mL
CNC(=O)c1ccccc1Nc1cc(Nc2ccc(N3CCOCC3)cc2OC)ncc1C(F)(F)F | BALB/c mouse, plasma | oral, 150 mg/kg | ~14 µM
COc1ccc([C@@]23Oc4cc(OC)cc(OC)c4[C@]2(O)[C@H](O)[C@H](C(=O)N(C)C)[C@H]3c2ccccc2)cc1 | mouse, plasma | oral, 5 mg/kg | ~0.8 µM
CSc1cc(Oc2ccnc3[nH]c(=O)cnc23)ccc1NC(=O)Nc1cc(C(C)(C)C)nn1-c1ccccc1 | BALB/c mouse, plasma | oral, 10 mg/kg | 54.2 µM
CNC(=O)c1cc(Oc2ccc(NC(=O)Nc3ccc(Cl)c(C(F)(F)F)c3)c(F)c2)ccn1 | male mouse, plasma | oral, 10 mg/kg, single dose | 3300 ng/mL
Cc1ccc(NC(=O)c2ccc(CN3CCN(C)CC3)cc2)cc1Nc1nccc(-c2cncc(-c3oncc3C)c2)n1 | male C57BL/6 mouse, brain | oral, 100 mg/kg/day | 98.1 ng/mL
CC(C)(O)c1cn(-c2ccc(-c3ccc(CO)c(S(C)(=O)=O)c3)cc2)c(Cc2ccccc2Cl)n1 | male C57BL/6 mouse, serum | oral, 10 mg/kg | 3.2 µM
CC1(C)CC[C@]2(C(=O)O)CC[C@]3(C)C(=CC[C@@H]4[C@@]5(C)C[C@@H](O)[C@H](OC(=O)/C=C/c6ccc(O)cc6)C(C)(C)[C@@H]5CC[C@]43C)[C@@H]2C1 (relative stereo) | mouse, brain | intraperitoneal, 85 µmol/kg, single dose | 1.75 µM
CC(=O)O[C@H]1C(=O)[C@@]2(C)[C@H]([C@H](OC(=O)c3ccccc3)[C@]3(O)C[C@H](OC(=O)[C@H](O)[C@@H](NC(=O)c4ccccc4)c4ccccc4)C(C)=C1C3(C)C)[C@]1(OC(C)=O)CO[C@@H]1C[C@@H]2O | SCID mouse, tumour | intraperitoneal, 10 mg/kg, single dose, tumour-bearing | 3700 ng/g
COc1nc(-c2cc(C)c(N[C@@H](C)c3c(F)cc(F)cc3F)nn2)ccc1-n1cnc(C)c1 | male CD-1 mouse, plasma | oral, 5 mg/kg, single dose | 1010 ng/mL
CN1C(=O)c2ccccc2[S@+]([O-])c2ccc(C(=O)NCCc3cccs3)cc21 | male C57BL/6 mouse, plasma | intraperitoneal, 30 mg/kg, single dose | 8280 ng/mL
COc1ccc2nc(-c3ccccn3)c(N(C)c3ccc(F)cc3)n2c1 | male CD-1 mouse, plasma | oral, 50 mg/kg, fasted | 1440 ng/mL
COc1ccc2nccc(N3CCc4c(cc(Cn5ccnc5)cc4-c4cn(C)nc4C(F)(F)F)C3=O)c2c1 | male CD-1 mouse, plasma | oral, 50 mg/kg | 8940 ng/mL
CC(C)(C)c1ccc(O)c(CN(Cc2cc(C(C)(C)C)ccc2O)C2CCC(NC(N)=O)CC2)c1 (stereo not drawn) | male C57BL/6 mouse, brain | intraperitoneal, 25 mg/kg, single dose | 1610 ng/g
CCc1cc(C(=O)NC)c2nccc(N3CCc4c(cc(Cn5ccnc5)cc4-c4cn(C)nc4C(F)(F)F)C3=O)c2c1 | male CD-1 mouse, plasma | oral, 50 mg/kg | 25100 ng/mL
Cc1nc(-c2cnc(NC(C)C)n(C)c2=O)ccc1Oc1ccnc(-c2cnn(C)c2)c1 | female mouse, plasma | oral, 15 mg/kg, single dose | 9360 ng/mL
